From PMC9948165 (ACS Omega, 2023)

How the values were obtained:
Type in all cases: cell-based, human
[1] = system: LO2 cells; assay: MTT cytotoxicity assay, LO2 normal hepatocytes; settings: read-out: IC50 LO2 cells, 72 h, normal hepatocyte cell line
In short: (§1)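 Cells seeded at 5 × 10^3 per well in 96-well plates and left overnight: A549 and HCT116 in RPMI-1640, LO2 in DMEM. Medium replaced with test compound at 100, 50, 25, 12.5, 6.25, 3.125 or 1.5625 μM for 72 h; medium-only control. MTT (5 mg/mL) added for 4 h, formazan dissolved in DMSO, OD read at 490 nm; IC50 derived.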

[2] = system: A549 cells; assay: MTT cytotoxicity assay, A549; settings: read-out: IC50 A549 cells, 72 h
In short: as §1

[3] = system: HCT116 cells; assay: MTT cytotoxicity assay, HCT116; settings: for IC50: read-out: IC50 HCT116 cells, 72 h
In short: as §1

[4] = system: HCT116 cells; assay: Cell cycle analysis by flow cytometry; settings: HCT116, 10 μM, 24 h
In short: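 HCT116 cells in log phase were seeded at 1 × 10^6 per well in six-well plates and grown 24 h at 37 °C. They were PBS-washed, given fresh medium with 10 μM test compound for 24 h, trypsinised and washed in cold PBS. Cells were fixed in 70% ethanol at −20 °C for 48 h, treated with RNase A at 37 °C for 30 min, then PI for 30 min at RT in the dark. Flow cytometry DNA content was model-fitted into cell-cycle phases.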

| Structure (SMILES) | IC50 [1] [µM] | IC50 [2] [µM] | IC50 [3] [µM] | cytotoxicity against HCT116 cells ([3]; at 25 μM, 72 h) [%] | cell cycle blocking effect [4] |
| --- | --- | --- | --- | --- | --- |
| c1cnc2c([O][Ga]([O]c3cccc4cccnc34)[O]c3cccc4cccnc34)cccc2c1 [CP-1, [Ga(HQL)3]] | 8 ± 1 | 3.8 ± 1.1 | 1.2 ± 0.2 |  |  |
| Cc1ccc2cccc([O][Ga]([O]c3cccc4ccc(C)nc34)[O]c3cccc4ccc(C)nc34)c2n1 [CP-2, [Ga(MQL)3]] | 3.3 ± 0.5 | 6.1 ± 0.8 | 4.7 ± 0.7 |  |  |
| Clc1ccc([O][Ga]([O]c2ccc(Cl)c3cccnc23)[O]c2ccc(Cl)c3cccnc23)c2ncccc12 [CP-3, [Ga(ClQL)3]] | 23.3 ± 5.3 | 8.7 ± 0.8 | 2 ± 0.3 | 91.98 |  |
| N.N.[Cl][Pt][Cl] [cisplatin, reference compound] | 0.7 | 7.5 ± 0.7 | 5.7 |  | mainly blocked the cell cycle in the S phase |
| O=C1[O][Pt]2([NH][C@@H]3CCCC[C@H]3[NH]2)[O]C1=O [oxaliplatin, reference compound] | 2.3 ± 0.3 | 3.2 ± 0.2 | 8.3 ± 0.4 |  | blocked it in the G1/S/G2 phase with comparable effects |
